Active and inactive are the calls of the source. No cut-off for these calls is given here.

The values below come from ChEMBL document CHEMBL1140056, “Design, synthesis, and antitumor activity of new bis-aminomethylnaphthalenes” (2008).

Test [1] is described as follows: Antitumor activity against human NCI60 cells after 48 hrs by SRB assay. The test is classed as functional. The conditions noted are these: NCI60, 48 h; for TGI: read-out: pTGI (converted). In outline: (§1)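 Run at NCI in the 60-line human tumour panel. Five concentrations at 10-fold dilutions starting from 10^-4 M, with continuous exposure for 48 h. Growth was read by sulforhodamine B protein staining. GI50 (+50% growth), TGI (0% growth) and LC50 were interpolated from the curves, and MG-MID is the arithmetic mean across all tested lines.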
(In general: Sulforhodamine B stains cellular protein and so reports cell mass.)

A further test concerns HCT-116. The experiment in a line: Antitumor activity against human HCT116 cells after 48 hrs by SRB assay. The test is classed as functional. The conditions noted are these: HCT-116, 48 h. In outline: as §1
For the next test, the system named is KM12. The experiment in a line: Antitumor activity against human KM12 cells after 48 hrs by SRB assay. The test is classed as functional. The following applies: KM12, 48 h. The essentials: as §1
In a further test the test system is UACC-62. The experiment in a line: Antitumor activity against human UACC62 cells after 48 hrs by SRB assay. The test is classed as functional. The conditions noted are these: UACC-62, 48 h. In outline:
as §1

In the next test the test system is T47D. The experiment in a line: Antitumor activity against human T47D cells after 48 hrs by SRB assay. The test is classed as functional. The essentials: as §1
Another test deals with MDA-MB-231. The experiment in a line: Antitumor activity against human MDA-MB-231 cells after 48 hrs by SRB assay. The test is classed as functional. The following applies: MDA-MB-231, 48 h. The essentials: as §1
The test system of the next test is SR. The experiment in a line: Antitumor activity against human SR cells after 48 hrs by SRB assay. The test is classed as functional. The essentials: as §1
Test [2] can be described thus: Antitumor activity against human MCF7/ADR-RES cells after 48 hrs by SRB assay. The test is classed as functional. The conditions noted are these: NCI/ADR-RES. In outline: as §1
The test system of the next test is MCF7. Put plainly: Antitumor activity against human MCF7 cells after 48 hrs by SRB assay. The test is classed as functional. The conditions noted are these: MCF7, 48 h. In outline:
as §1

For another test, the system named is RPMI-8226. The experiment in a line: Antitumor activity against human RPMI8226 cells after 48 hrs by SRB assay. The conditions noted are these: RPMI-8226, 48 h. The test is classed as functional. In outline:
as §1

In a further test the test system is HT-29. Put plainly: Antitumor activity against human HT29 cells after 48 hrs by SRB assay. The test is classed as functional. The following applies: HT-29, 48 h. The essentials: as §1
The test system of a further test is MOLT-4. The experiment in a line: Antitumor activity against human MOLT4 cells after 48 hrs by SRB assay. The test is classed as functional. The following applies: MOLT-4, 48 h. The essentials: as §1
The next test concerns LOX IMVI. Put plainly: Antitumor activity against human LOXIMVI cells after 48 hrs by SRB assay. The test is classed as functional. In outline:
as §1

Another test relates to Malme-3M. The experiment in a line: Antitumor activity against human MALME3M cells after 48 hrs by SRB assay. The test is classed as functional. The essentials: as §1
Test [3] is described as follows: Antitumor activity against human HL60(TB) cells after 48 hrs by SRB assay. The following applies: HL-60, 48 h. The test is classed as functional, HL-60(TB). The essentials:
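NCI 60-cell-line primary screen: five concentrations at 10-fold dilutions starting from 10^-4 M. Cells exposed to drug continuously for 48 h. Growth estimated by sulforhodamine B protein assay. GI50 is the interpolated molar concentration giving +50% growth, TGI the concentration giving 0% growth, and LC50 the concentration giving 50% net cell death.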

Another test relates to Hs-578T. Put plainly: Antitumor activity against human HS578T cells after 48 hrs by SRB assay. The test is classed as functional. The essentials:
as §1

The next test relates to SW-620. The experiment in a line: Antitumor activity against human SW620 cells after 48 hrs by SRB assay. The test is classed as functional. The conditions noted are these: SW-620, 48 h. In outline:
as §1

In another test the test system is Tru-Pr1. The experiment in a line: Effect on cell cycle in human […] cells at 10 uM after 48 hrs by FACS analysis. The test is classed as functional, cell-based. The essentials: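 TSU-Pr1 prostate carcinoma cells (5×10^5) in exponential growth were treated for 48 h. They were then centrifuged, fixed in ice-cold 70% ethanol, treated with lysis buffer containing RNase, and stained with propidium iodide. DNA content and cell-cycle phases were read by flow cytometry.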
Background: In flow cytometry, cells or beads pass a laser one at a time.

Another test has as its system SK-MEL-28. Put plainly: Antitumor activity against human SK-MEL-28 cells after 48 hrs by SRB assay. The following applies: SK-MEL-28, 48 h. The test is classed as functional. In outline: as §1
Another test concerns SK-MEL-5. Put plainly: Antitumor activity against human SK-MEL-5 cells after 48 hrs by SRB assay. The test is classed as functional. The conditions noted are these: SK-MEL-5, 48 h. In outline: as §1
In a further test the test system is M14. Put plainly: Antitumor activity against human M14 cells after 48 hrs by SRB assay. The test is classed as functional. The following applies: M14, 48 h. In outline: as §1
Another test relates to K562. Put plainly: Antitumor activity against human K562 cells after 48 hrs by SRB assay. The following applies: K562, 48 h. The test is classed as functional. In outline:
as §1

The subject of a further test is UACC-257. The experiment in a line: Antitumor activity against human UACC257 cells after 48 hrs by SRB assay. The test is classed as functional. The following applies: UACC-257, 48 h. In outline: as §1
In a further test the test system is SK-MEL-2. Put plainly: Antitumor activity against human SK-MEL-2 cells after 48 hrs by SRB assay. The test is classed as functional. The following applies: SK-MEL-2, 48 h. The essentials: as §1
In a further test the test system is MDA-MB-435. Put plainly: Antitumor activity against human MDA-MB-435 cells after 48 hrs by SRB assay. The following applies: MDA-MB-435, 48 h. The test is classed as functional. The essentials: as §1
A further test deals with COLO 205. Put plainly: Antitumor activity against human COLO205 cells after 48 hrs by SRB assay. The conditions noted are these: COLO 205, 48 h. The test is classed as functional. The essentials:
as §1

In another test the test system is MDA-N. The experiment in a line: Antitumor activity against human MDA-N cells after 48 hrs by SRB assay. The test is classed as functional. In outline: as §1

`COc1ccc2cc(CNCCCCCCNCc3ccc4cc(OC)ccc4c3)ccc2c1`: in test [1], the GI50 (commonly the concentration at which growth is held to half of that of the control) was 603 nM; the LC50 (in general, the concentration lethal to half of the exposed cells or organisms) was 4070 nM; the TGI was 1740 nM.
Take `COc1ccc2cc(CNCCCCCCCCNCc3ccc4cc(OC)ccc4c3)ccc2c1`: in test [1], the GI50 was 1150 nM, the LC50 is 6310 nM and the TGI was 2400 nM.
The corresponding values for `COc1ccc2cc(CNCCCCCCCCCCCCNCc3ccc4cc(OC)ccc4c3)ccc2c1` are 15500 nM, 55000 nM and 29500 nM.
For the molecule `c1ccc2cc(CN3CCC(C4CCN(Cc5ccc6ccccc6c5)CC4)CC3)ccc2c1`, in [1], the GI50 is 2880 nM, the LC50 is 25100 nM and the TGI is 8320 nM.
The corresponding values for `c1ccc2c(CNCCCCCCNCc3cccc4ccccc34)cccc2c1` are 5370 nM, 29500 nM and 12300 nM.
The corresponding values for `c1ccc2c(CN3CCC(C4CCN(Cc5cccc6ccccc56)CC4)CC3)cccc2c1` are 1950 nM, 9550 nM and 4270 nM.
`COc1cc(NS(C)(=O)=O)ccc1Nc1c2ccccc2nc2ccccc12` [AMSACRINE]: in [1], it took 229 nM to inhibit growth by half (GI50) and the TGI was 3390 nM.
On to `c1ccc2c(CNCCCN3CCN(CCCNCc4cccc5ccccc45)CC3)cccc2c1`, for which, in [1], halving of growth (GI50) required 6610 nM, the LC50 is 43700 nM and the TGI is 19500 nM.
`COc1ccc2cc(CNCCOCCOCCNCc3ccc4cc(OC)ccc4c3)ccc2c1`: in test [1], growth was halved (GI50) at 724 nM, the median lethal concentration (LC50) is 5250 nM and the TGI is 1910 nM.
Regarding `c1ccc2c(CNCCCCCCCCCCCCNCc3cccc4ccccc34)cccc2c1`, in test [1], the GI50 was 2190 nM and the TGI was 4370 nM.
As to `c1ccc2cc(CNCCOCCOCCNCc3ccc4ccccc4c3)ccc2c1`, in [1], the GI50 is 1700 nM, the LC50 was 10000 nM and the TGI is 3720 nM.
Consider `c1ccc2c(CNCCCCCCCCNCc3cccc4ccccc34)cccc2c1`, for which, in [1], it took 2400 nM to inhibit growth by half (GI50) and the TGI is 5250 nM.
As for `COc1ccc2cc(CNCCCN3CCN(CCCNCc4ccc5cc(OC)ccc5c4)CC3)ccc2c1`, in [1], the GI50 was 1100 nM, the LC50 is 5620 nM and the TGI was 2450 nM.
`O=C1c2c(O)ccc(O)c2C(=O)c2c(NCCNCCO)ccc(NCCNCCO)c21` [MITOXANTRONE]: in [1], the GI50 is 47.9 nM and the TGI was 692 nM.
As to `COc1ccc2cc(CN3CCC(C4CCN(Cc5ccc6cc(OC)ccc6c5)CC4)CC3)ccc2c1`, the GI50 in the test with HCT-116 was 3470 nM; in the test on KM12 it was 3240 nM; with UACC-62 it was 1910 nM; in the test on T47D, 1780 nM; with MDA-MB-231, 3310 nM; in the test on SR, 1230 nM. For the same molecule, the GI50 is 13200 nM in test [2]; 5250 nM in the test on MCF7; 1740 nM with RPMI-8226; 3390 nM with HT-29; 2190 nM in the test with MOLT-4; 2820 nM in the test with LOX IMVI. Further, the GI50 is 2290 nM with Malme-3M; 2630 nM in [3]; 10700 nM with Hs-578T; 3160 nM with SW-620; 2630 nM in the test with SK-MEL-28; 1480 nM in the test with SK-MEL-5. Also, the GI50 with M14 is 2450 nM; with K562, 501 nM; with UACC-257, 2040 nM; in the test with SK-MEL-2 it was 6460 nM; in the test on MDA-MB-435 it was 1910 nM; with COLO 205, 1620 nM. The GI50 in the test with MDA-N is 1700 nM; in test [1], 2950 nM. Besides, the outcome in the test with Tru-Pr1 was inactive. Also, in [1], the TGI was 9770 nM.
